We go through 13 molecules from ChEMBL document CHEMBL4196181, “Flabellipparicine, a Flabelliformide-Apparicine-Type Bisindole Alkaloid from Tabernaemontana divaricata” (J Nat Prod, 2018).

Active and inactive are the calls of the source. No cut-off for these calls is given here.

Assay [1] has as its system MCF7. Kind of assay: Cytotoxicity against human MCF7 cells after 72 hrs by sulforhodamine B assay. It is filed as functional, cell-based. Particulars: for IC50: MCF7, 72 h. In outline:
(§1)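 Antiproliferative test on MCF-7 human breast adenocarcinoma and A-549 human lung carcinoma cells. SN38 (7-ethyl-10-hydroxycamptothecin) served as positive control. IC50 is the concentration giving 50% inhibition of cell growth, calculated by a literature procedure.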
A general note: In SRB staining, fixed cells bind dye roughly in proportion to their protein.

Assay [2] deals with A549. Briefly: Cytotoxicity against human A549 cells after 72 hrs by sulforhodamine B assay. It is filed as functional, cell-based. Particulars: for IC50: A549, 72 h. In outline: as §1

Regarding `C/C=C1/C[N+]2(C)[C@@H]3Cc4c([nH]c5ccccc45)[C@]2(c2ccc4c5c([nH]c4c2)[C@@H]2C[C@H]4C[C@H](CC)[C@@H]2N(CC5)C4)C[C@H]1[C@H]3C(=O)OC`, the half-inhibitory concentration (IC50) – broadly, the midpoint of a concentration-inhibition curve – in assay [1] worked out at 1300 nM; in assay [2] it was 3200 nM.
Take `CC[C@H]1[C@@H]2CCN3CC[C@@]4(C(=C2C(=O)OC)Nc2ccccc24)[C@@H]13`: the result in assay [1] and in assay [2] was inactive.
Consider `C/C=C1/C[N+]2(C)[C@@H]3Cc4c([nH]c5ccccc45)[C@]2(c2ccc4c5c([nH]c4c2)[C@]2(C(=O)OC)C[C@H]4C[C@H](CC)[C@@H]2N(CC5)C4)C[C@H]1[C@H]3C(=O)OC`, for which the IC50 was 7300 nM in assay [1] and 1200 nM in assay [2].
On to `C/C=C1/CN2CC[C@@H]1/C(=C\[C@@H]1C[C@@H]3[C@H](CC)CN(C)[C@H](Cc4c1[nH]c1ccccc41)[C@@H]3C(=O)OC)c1[nH]c3ccccc3c1C2`, for which the figures for the 50% inhibitory concentration (IC50) in assay [1] and in assay [2] were 800 nM and 8100 nM, respectively.
Regarding `C=C1c2[nH]c3ccccc3c2CN2CC[C@H]1/C(=C\C)C2`, the outcome in assay [1] and in assay [2] was inactive.
Take `CC[C@@H]1CN(C)[C@@H]2Cc3c([nH]c4ccccc34)[C@H](c3ccc4c5c([nH]c4c3)[C@]3(C(=O)OC)C[C@H]4C[C@H](CC)[C@@H]3N(CC5)[C@H]4CC(C)=O)C[C@H]1[C@H]2C(=O)OC`: the IC50 was 1300 nM in assay [1] and 1200 nM in assay [2].
Take `C/C=C1/CN2CC[C@@H]1[C@@]1(C[C@H]3C[C@@H]4/C(=C\Cc5c3n1c1ccccc51)C(=O)N(C)C[C@@H]4CC)c1[nH]c3ccccc3c1C2`: the results for the IC50 in assay [1] and in assay [2] were greater than 10000 nM and 7500 nM, respectively.
For `CCc1c2c(nc3ccc(O)cc13)-c1cc3c(c(=O)n1C2)COC(=O)[C@]3(O)CC` [7-ETHYL-10-HYDROXYCAMPTOTHECIN], in that order: less than 0.1 nM and 200 nM.
`CCC1C[C@@H]2C[C@@]3(C(=O)OC)C4=Nc5ccccc5[C@@]4(O)CCN([C@@H]13)[C@H]2CC(C)=O` (stereo partly specified): the result in assay [1] and in assay [2] was inactive.
Take `C/C=C1/CN2CC[C@@H]1/C(=C\[C@@H]1C[C@@H]3/C(=C\C)CN(C)[C@H](Cc4c1[nH]c1ccccc41)[C@@H]3C(=O)OC)c1[nH]c3ccccc3c1C2`: the IC50 is 1300 nM in assay [1] and 4000 nM in assay [2].
In the same order, the values of `CC[C@@H]1CN(C)[C@@H]2Cc3c([nH]c4ccccc34)[C@H](c3ccc4c5c([nH]c4c3)[C@]3(C(=O)OC)C[C@H]4C[C@H](CC)[C@@H]3N(CC5)C4)C[C@H]1[C@H]2C(=O)OC` are 5400 nM and greater than 10000 nM.
For `CC[C@H]1CN2CCc3cc(OC)c(OC)cc3[C@@H]2C[C@@H]1C[C@H]1NCCc2c1[nH]c1ccccc21`, in that order: 2 nM and 90 nM.
In the same order, the values of `CC[C@@H]1CN(C)[C@@H]2Cc3c([nH]c4ccccc34)[C@H](c3ccc4c(c3)N=C3[C@@H]5C[C@H]6C[C@H](CC)[C@@H]5N(CC[C@@]34O)C6)C[C@H]1[C@H]2C(=O)OC` are 1300 nM and greater than 10000 nM.
